The results in this text go back to ChEMBL document CHEMBL4304816, “A Novel Biphenyl-based Chemotype of Retinoid X Receptor Ligands Enables Subtype and Heterodimer Preferences” (ACS Med Chem Lett, 2019).

The species entered for data set [1] is Homo sapiens. As to the kind of experiment: Agonist activity at full-length human PPARgamma/RXR expressed in HEK293T cells at 10 uM after 14 to 16 hrs by dual-glo luciferase reporter gene assay relative to untreated control. In kind it is cell-based. In outline: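 RXR:PPARγ heterodimer reporter assay in HEK293T cells with test compound alone. Mean relative activation is taken versus 0.1% DMSO, from three independent experiments each run in duplicate.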

A short description of data set [2]: Solubility of compound at 3 mg after 24 hrs by HPLC analysis. In kind it is physicochemical.
The target in data set [3] is T1, Retinoic acid receptor RXR-alpha (Homo sapiens) (UniProt P19793).
T1 sequence (whole entry): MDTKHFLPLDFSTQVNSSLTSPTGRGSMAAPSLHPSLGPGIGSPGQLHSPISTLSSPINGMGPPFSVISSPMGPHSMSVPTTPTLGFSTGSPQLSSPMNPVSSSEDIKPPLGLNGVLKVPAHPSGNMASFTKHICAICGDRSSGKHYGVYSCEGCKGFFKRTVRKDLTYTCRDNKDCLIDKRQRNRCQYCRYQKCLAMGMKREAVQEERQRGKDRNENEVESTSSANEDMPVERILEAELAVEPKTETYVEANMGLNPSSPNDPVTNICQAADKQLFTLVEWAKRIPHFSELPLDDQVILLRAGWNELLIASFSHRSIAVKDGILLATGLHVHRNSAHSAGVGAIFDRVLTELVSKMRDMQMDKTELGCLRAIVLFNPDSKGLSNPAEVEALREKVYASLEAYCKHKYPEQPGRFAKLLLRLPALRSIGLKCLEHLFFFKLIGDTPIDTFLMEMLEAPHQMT
As to the kind of experiment: Agonist activity at Gal4-LBD fused RXRalpha (unknown origin) expressed in HEK293T cells at 0.1 to 3 uM after 14 to 16 hrs in presence of RXR antagonist HX531 by dual-Glo luciferase reporter gene assay. It counts as cell-based. On the technique in general: In a reporter assay the amount or activity of a reporter protein is the signal.

Data set [4] has as its target T2, Retinoic acid receptor RXR-beta (Homo sapiens, UniProt P28702).
T2 sequence (P28702 whole entry): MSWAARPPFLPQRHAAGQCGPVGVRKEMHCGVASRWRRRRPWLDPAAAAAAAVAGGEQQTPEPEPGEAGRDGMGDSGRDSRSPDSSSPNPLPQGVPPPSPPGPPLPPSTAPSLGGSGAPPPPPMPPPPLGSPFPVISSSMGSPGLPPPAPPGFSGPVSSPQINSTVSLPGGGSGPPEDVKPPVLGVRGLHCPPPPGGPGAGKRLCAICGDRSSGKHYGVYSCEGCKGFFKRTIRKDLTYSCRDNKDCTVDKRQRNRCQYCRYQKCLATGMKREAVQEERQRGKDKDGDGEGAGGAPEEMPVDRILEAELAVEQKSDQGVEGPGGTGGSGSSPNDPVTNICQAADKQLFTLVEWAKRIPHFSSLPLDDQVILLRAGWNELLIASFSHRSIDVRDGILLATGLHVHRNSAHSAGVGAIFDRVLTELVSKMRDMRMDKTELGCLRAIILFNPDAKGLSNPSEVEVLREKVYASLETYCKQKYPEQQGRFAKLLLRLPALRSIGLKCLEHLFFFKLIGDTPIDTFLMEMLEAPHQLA
As to the kind of experiment: Agonist activity at Gal4-LBD fused RXRbeta (unknown origin) expressed in HEK293T cells after 14 to 16 hrs by dual-Glo luciferase assay. It counts as cell-based. The gist of the method: (§1)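 Gal4-hybrid RXRα/β/γ reporter gene assays in HEK293T cells. Fold activation is the maximal fold activation versus 0.1% DMSO.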

Data set [5] deals with T3, Retinoic acid receptor RXR-gamma (Homo sapiens) (UniProt P48443).
T3 sequence (whole entry): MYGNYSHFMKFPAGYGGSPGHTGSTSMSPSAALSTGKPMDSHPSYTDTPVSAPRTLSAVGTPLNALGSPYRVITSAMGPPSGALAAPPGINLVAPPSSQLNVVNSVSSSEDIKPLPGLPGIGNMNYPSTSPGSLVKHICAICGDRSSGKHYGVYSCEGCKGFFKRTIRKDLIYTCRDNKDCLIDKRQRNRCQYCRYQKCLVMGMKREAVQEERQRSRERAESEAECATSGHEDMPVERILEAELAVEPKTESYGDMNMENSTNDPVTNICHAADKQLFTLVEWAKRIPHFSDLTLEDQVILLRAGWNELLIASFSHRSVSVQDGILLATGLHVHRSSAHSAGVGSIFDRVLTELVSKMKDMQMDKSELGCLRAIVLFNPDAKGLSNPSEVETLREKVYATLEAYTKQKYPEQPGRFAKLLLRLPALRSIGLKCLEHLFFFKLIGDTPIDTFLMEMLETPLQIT
As to the kind of experiment: Agonist activity at Gal4-LBD fused RXRgamma (unknown origin) expressed in HEK293T cells at 0.1 to 3 uM after 14 to 16 hrs in presence of RXR antagonist HX531 by dual-Glo luciferase reporter gene assay. It counts as cell-based.

For data set [6], the target named is T4, Retinoic acid receptor RXR-gamma (Homo sapiens, UniProt P48443).
T4 sequence (P48443 whole entry): T3 sequence (whole entry)
As to the kind of experiment: Agonist activity at Gal4-LBD fused RXRgamma (unknown origin) expressed in HEK293T cells after 14 to 16 hrs by dual-Glo luciferase assay. In kind it is cell-based. In outline:
as §1

A short description of data set [7]: Agonist activity at full-length human RXR/LXR expressed in HEK293T cells at 10 uM after 14 to 16 hrs by dual-glo luciferase reporter gene assay relative to untreated control. In kind it is cell-based. Conditions: HEK-293T, read-out: Activity. In outline: (§2)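 RXR:LXR or RXR:PPARγ heterodimer reporter assay with test compound alone. Activation expressed relative to 0.1% DMSO vehicle. Three independent experiments, each in duplicate; mean reported.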

Data set [8] is filed under the species Homo sapiens. In words: Agonist activity at full-length human PPARgamma/RXR expressed in HEK293T cells at 10 uM after 14 to 16 hrs in presence of 1 uM rosiglitazone by dual-glo luciferase reporter gene assay relative to rosiglitazone. It counts as cell-based. The gist of the method: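 RXR:PPARγ heterodimer reporter assay run with reference PPARγ agonist rosiglitazone (1 μM) co-applied. Read-out is mean relative synergistic activation, from three independent experiments each run in duplicate.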

Data set [9] in a line: Metabolic stability in Wistar rat liver microsomes at 10 uM preincubated for 5 mins followed by microsomes addition in presence of NADPH measured up to 60 mins by HPLC analysis. In kind it is ADME, Microsome. Conditions: 1 h. A general note: Liver microsomes are a subcellular fraction often used to study metabolism.
Data set [10] addresses T5, Retinoic acid receptor RXR-alpha (Homo sapiens, UniProt P19793).
T5 sequence (P19793 whole entry): T1 sequence (whole entry)
As to the kind of experiment: Agonist activity at Gal4-LBD fused RXRalpha (unknown origin) expressed in HEK293T cells after 14 to 16 hrs by dual-Glo luciferase assay. In kind it is cell-based. In outline: as §1

In data set [11] the target is T6, Retinoic acid receptor RXR-beta (Homo sapiens) (UniProt P28702).
T6 sequence (whole entry): T2 sequence (P28702 whole entry)
In words: Agonist activity at Gal4-LBD fused RXRbeta (unknown origin) expressed in HEK293T cells at 0.1 to 3 uM after 14 to 16 hrs in presence of RXR antagonist HX531 by dual-Glo luciferase reporter gene assay. In kind it is cell-based.

Data set [12] is described as follows: Agonist activity at full-length human RXR/LXR expressed in HEK293T cells at 10 uM after 14 to 16 hrs in presence of 1 uM T0901317 by dual-glo luciferase reporter gene assay relative to T0901317. The following applies: HEK-293T, read-out: Activity. It counts as cell-based. The gist of the method:
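Synergy format: the test compound was co-applied with the partner-receptor reference agonist at 1 μM, either T0901317 (RXR:LXR) or rosiglitazone (RXR:PPARγ). Relative synergistic activation was derived from three independent experiments, each in duplicate; mean reported.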

A short description of data set [13]: Agonist activity at full-length human RXR/LXR expressed in HEK293T cells at 1 uM after 14 to 16 hrs by dual-glo luciferase reporter gene assay relative to untreated control. In kind it is cell-based. The following applies: HEK-293T, read-out: Activity. The gist of the method:
as §2

Converted amounts (≈) assume the structure as drawn. The source made the active and inactive calls. The rule behind the calls is not given here.

By solubility is commonly meant the dissolved amount per volume that the medium holds. A word on the EC50: it is the concentration that produces a half-maximal response. The low end stands for greater potency, the high end for weaker potency. As for `O=C(O)Cc1ccc(-c2cc(C(F)(F)F)cc(C(F)(F)F)c2)cc1`, the Activity in the data set listed under Homo sapiens [1] was 267%; in the data set filed under Homo sapiens [8] it was 154%. For the same compound, in [2], the concentration in solution (solubility at 24 h) came to 1.15 µg/mL (≈ 3.3 µM). For the same compound, the Activity result in data set [3], in data set [5] and in data set [11] was “inactive” in each case. The results for the EC50 in data set [4], in data set [6] and in data set [10] were 150 nM, 220 nM and 80 nM, respectively. The results for the activity at 10 µM in data set [7] and in [12] were 132% and 127%, respectively. Besides, in data set [9], the Stability entry was “Stable”.

For the compound `O=S(=O)(c1ccccc1)N(CC(F)(F)F)c1ccc(C(O)(C(F)(F)F)C(F)(F)F)cc1` [T091317], the activity at 1 µM in data set [13] came out at 380%.
